What all share (format): ADME
One data set concerns the target T1, Cytochrome P450 1A2 (Homo sapiens, UniProt P05177).
T1 sequence (P05177 whole entry): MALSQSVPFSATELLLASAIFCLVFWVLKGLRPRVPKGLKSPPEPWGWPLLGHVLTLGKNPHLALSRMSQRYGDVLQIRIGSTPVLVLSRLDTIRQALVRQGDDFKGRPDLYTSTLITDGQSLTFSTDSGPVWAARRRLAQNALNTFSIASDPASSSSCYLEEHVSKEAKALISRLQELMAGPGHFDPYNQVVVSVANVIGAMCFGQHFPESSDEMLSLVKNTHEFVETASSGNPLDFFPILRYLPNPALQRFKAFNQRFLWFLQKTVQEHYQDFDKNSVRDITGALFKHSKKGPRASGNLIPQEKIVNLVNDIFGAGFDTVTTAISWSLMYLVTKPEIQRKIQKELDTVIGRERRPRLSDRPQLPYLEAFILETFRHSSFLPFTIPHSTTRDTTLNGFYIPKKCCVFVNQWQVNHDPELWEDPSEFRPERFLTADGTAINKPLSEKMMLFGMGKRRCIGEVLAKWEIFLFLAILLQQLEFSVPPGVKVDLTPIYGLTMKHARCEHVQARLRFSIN
Briefly: Activity of human CYP1A2 expressed in microsomes isolated from baculovirus infected insect cell assessed as enzyme-mediated compound formation treated with [14C]-rivoglitazone at 20 uM after 2 hrs by radio-HPLC/LC-MS/MS analysis in presence of NADPH-generating system. The procedure, abridged: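 Baculovirus/insect-cell microsomes expressing single human CYPs, 1 mg/ml protein, with 50 mM potassium phosphate (pH 7.4) or 100 mM Tris-HCl (pH 7.5). NADPH-generating system: 2 mM NADP⁺, 20 mM glucose 6-phosphate, 2 units/ml G6PDH, 10 mM MgCl₂. [¹⁴C]rivoglitazone at 20 μM, 2 h at 37°C with shaking. Control used insect-cell control supersomes. Stopped with acetonitrile; supernatant concentrated under nitrogen; metabolites analysed by radio-HPLC, LC-MS and LC-MS/MS.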

The target of data set [1] is T2, UDP-glucuronosyltransferase 1A8 (Homo sapiens, UniProt Q9HAW9).
T2 sequence (Q9HAW9 whole entry): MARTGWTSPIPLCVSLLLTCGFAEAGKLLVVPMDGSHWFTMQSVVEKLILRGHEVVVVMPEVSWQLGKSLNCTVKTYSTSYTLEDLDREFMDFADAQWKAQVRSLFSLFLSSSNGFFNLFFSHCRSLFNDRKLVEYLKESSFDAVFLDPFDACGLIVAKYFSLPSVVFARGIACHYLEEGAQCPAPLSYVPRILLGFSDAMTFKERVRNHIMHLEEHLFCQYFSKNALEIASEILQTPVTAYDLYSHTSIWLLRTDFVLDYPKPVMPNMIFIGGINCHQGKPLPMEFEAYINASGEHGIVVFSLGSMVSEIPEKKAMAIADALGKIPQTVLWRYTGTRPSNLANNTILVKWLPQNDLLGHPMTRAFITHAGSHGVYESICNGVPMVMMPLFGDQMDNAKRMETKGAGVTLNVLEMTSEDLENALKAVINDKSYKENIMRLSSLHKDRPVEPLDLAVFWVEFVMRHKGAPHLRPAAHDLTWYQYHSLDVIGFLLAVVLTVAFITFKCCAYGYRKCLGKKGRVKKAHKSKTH
Briefly: Activity of human UGT1A8 expressed in microsomes isolated from baculovirus infected insect cell assessed as enzyme-mediated 2-mercapto-3-(4-((6-methoxy-1-methyl-1H-benzo[d]imidazol-2-yl)methoxy)phenyl)propanoic acid formation at 20 uM after 4 hrs by radio-HPLC/LC-MS/MS analysis in presence of UDPGA.

Data set [2] concerns the target T3, UDP-glucuronosyltransferase 1A9 (Homo sapiens, UniProt O60656).
T3 sequence (O60656 whole entry): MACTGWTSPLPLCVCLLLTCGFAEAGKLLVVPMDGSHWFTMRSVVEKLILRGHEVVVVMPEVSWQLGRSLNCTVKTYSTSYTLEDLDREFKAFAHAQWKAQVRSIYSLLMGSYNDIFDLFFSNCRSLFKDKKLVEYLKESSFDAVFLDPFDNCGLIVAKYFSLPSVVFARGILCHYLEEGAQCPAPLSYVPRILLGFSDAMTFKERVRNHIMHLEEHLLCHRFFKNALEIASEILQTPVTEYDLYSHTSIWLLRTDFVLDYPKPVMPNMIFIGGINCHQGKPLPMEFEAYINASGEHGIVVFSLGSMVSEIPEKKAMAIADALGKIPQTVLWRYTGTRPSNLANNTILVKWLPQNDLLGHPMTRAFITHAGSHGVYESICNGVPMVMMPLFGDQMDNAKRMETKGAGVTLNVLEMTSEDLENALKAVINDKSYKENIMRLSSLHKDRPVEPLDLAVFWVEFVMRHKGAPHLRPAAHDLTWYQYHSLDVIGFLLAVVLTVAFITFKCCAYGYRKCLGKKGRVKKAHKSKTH
Briefly: Activity of human UGT1A9 expressed in microsomes isolated from baculovirus infected insect cell assessed as enzyme-mediated 2-mercapto-3-(4-((6-methoxy-1-methyl-1H-benzo[d]imidazol-2-yl)methoxy)phenyl)propanoic acid formation at 20 uM after 4 hrs by radio-HPLC/LC-MS/MS analysis in presence of UDPGA.

Another data set concerns the target Cytochrome P450 3A5 (Homo sapiens, UniProt P20815). Briefly: Activity of human CYP3A5 expressed in microsomes isolated from baculovirus infected insect cell assessed as enzyme-mediated 5-hydroxy-5-(4-((6-methoxy-1-methyl-1H-benzo[d]imidazol-2-yl)methoxy)benzyl)thiazolidine-2,4-dione formation at 20 uM after 2 hrs by radio-HPLC/LC-MS/MS analysis in presence of NADPH-generating system and NADPH-generating system/SAM. The procedure, abridged: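 cDNA-expressed human CYP3A5 in baculovirus-insect-cell microsomes (1 mg/ml protein) was incubated with [¹⁴C]rivoglitazone (20 μM) in 50 mM potassium phosphate (pH 7.4) or 100 mM Tris-HCl (pH 7.5). NADPH-generating system: 2 mM NADP⁺, 20 mM glucose 6-phosphate, 2 units/ml G6PDH, 10 mM MgCl₂. Incubation ran 2 h at 37°C with shaking; insect-cell control supersomes served as control. Acetonitrile stop, supernatant concentrated, then radio-HPLC, LC-MS and LC-MS/MS.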

The next data set concerns the target Cytochrome P450 2C9 (Homo sapiens, UniProt P11712). Briefly: Activity of human CYP2C9 expressed in microsomes isolated from baculovirus infected insect cell assessed as enzyme-mediated 3-(4-((6-methoxy-1-methyl-1H-benzo[d]imidazol-2-yl)methoxy)phenyl)-2-(methylthio)propanamide formation at 20 uM after 2 hrs by radio-HPLC/LC-MS/MS analysis in presence of NADPH-generating system/SAM.

Sequence of Cytochrome P450 2C9 (P11712 whole entry): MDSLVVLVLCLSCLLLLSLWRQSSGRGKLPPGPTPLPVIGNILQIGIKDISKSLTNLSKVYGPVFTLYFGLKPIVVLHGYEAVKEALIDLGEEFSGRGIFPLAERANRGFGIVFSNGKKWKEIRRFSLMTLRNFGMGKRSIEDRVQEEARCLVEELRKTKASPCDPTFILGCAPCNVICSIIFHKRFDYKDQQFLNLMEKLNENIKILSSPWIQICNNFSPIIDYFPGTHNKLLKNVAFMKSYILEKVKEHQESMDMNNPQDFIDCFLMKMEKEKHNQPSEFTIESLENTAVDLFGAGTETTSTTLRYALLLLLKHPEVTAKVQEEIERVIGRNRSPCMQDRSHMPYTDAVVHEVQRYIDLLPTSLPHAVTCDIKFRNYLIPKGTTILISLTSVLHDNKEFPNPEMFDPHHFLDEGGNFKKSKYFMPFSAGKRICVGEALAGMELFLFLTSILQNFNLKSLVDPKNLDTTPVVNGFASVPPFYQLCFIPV
Sequence of Cytochrome P450 3A5 (P20815 whole entry): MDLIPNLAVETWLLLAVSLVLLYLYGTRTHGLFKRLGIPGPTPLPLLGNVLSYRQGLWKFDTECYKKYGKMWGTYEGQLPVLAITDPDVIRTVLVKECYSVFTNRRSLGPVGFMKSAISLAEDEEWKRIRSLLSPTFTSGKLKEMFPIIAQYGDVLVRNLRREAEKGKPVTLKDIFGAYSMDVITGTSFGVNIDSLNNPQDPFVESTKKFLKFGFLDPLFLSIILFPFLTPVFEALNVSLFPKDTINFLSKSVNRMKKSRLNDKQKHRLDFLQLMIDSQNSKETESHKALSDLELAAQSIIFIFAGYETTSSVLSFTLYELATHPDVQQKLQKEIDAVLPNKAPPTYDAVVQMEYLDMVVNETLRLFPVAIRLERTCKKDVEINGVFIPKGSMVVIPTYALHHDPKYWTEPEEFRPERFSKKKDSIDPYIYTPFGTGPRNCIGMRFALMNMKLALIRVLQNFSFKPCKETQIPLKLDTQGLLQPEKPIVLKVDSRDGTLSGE

Turning to `COc1ccc2nc(COc3ccc(CC(S)C(=O)O)cc3)n(C)c2c1` (stereo not given), the Drug metabolism entry on Cytochrome P450 1A2 is “metabolite_detected”.
For the compound `COc1ccc2nc(COc3ccc(C[14CH]4SC(=O)NC4=O)cc3)n(C)c2c1.Cl` (racemic), the Drug metabolism result in data set [1] is listed as “metabolite_not_detected”; in data set [2], “metabolite_not_detected”; on Cytochrome P450 3A5, “metabolite_detected”; on Cytochrome P450 2C9 it was “metabolite_not_detected”.

Values taken from ChEMBL document CHEMBL3526048, “In vitro metabolism of rivoglitazone, a novel peroxisome proliferator-activated receptor γ agonist, in rat, monkey, and human liver microsomes and freshly isolated hepatocytes” (Drug Metab Dispos, 2011).
